From ChEMBL document CHEMBL1148884, “Radioiodinated aza-diphenylacetylenes as potential SPECT imaging agents for beta-amyloid plaque detection” (Bioorg Med Chem Lett, 2007)

Target: Amyloid-beta precursor protein (Homo sapiens, UniProt P05067)
Assay: Displacement of [125I]IMPY from beta amyloid plaque in human brain homogenates
Assay type: tissue-based
Settings: not given
In short: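 Competition binding with [125I]IMPY as radioligand on homogenates from postmortem Alzheimer's disease brain tissue. Non-radioactive ligands compete for plaque binding, and Ki is derived from the competition. Each value was determined three times with duplicate samples in each measurement, reported as mean ± SEM.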

Sequence of Amyloid-beta precursor protein (P05067 whole entry): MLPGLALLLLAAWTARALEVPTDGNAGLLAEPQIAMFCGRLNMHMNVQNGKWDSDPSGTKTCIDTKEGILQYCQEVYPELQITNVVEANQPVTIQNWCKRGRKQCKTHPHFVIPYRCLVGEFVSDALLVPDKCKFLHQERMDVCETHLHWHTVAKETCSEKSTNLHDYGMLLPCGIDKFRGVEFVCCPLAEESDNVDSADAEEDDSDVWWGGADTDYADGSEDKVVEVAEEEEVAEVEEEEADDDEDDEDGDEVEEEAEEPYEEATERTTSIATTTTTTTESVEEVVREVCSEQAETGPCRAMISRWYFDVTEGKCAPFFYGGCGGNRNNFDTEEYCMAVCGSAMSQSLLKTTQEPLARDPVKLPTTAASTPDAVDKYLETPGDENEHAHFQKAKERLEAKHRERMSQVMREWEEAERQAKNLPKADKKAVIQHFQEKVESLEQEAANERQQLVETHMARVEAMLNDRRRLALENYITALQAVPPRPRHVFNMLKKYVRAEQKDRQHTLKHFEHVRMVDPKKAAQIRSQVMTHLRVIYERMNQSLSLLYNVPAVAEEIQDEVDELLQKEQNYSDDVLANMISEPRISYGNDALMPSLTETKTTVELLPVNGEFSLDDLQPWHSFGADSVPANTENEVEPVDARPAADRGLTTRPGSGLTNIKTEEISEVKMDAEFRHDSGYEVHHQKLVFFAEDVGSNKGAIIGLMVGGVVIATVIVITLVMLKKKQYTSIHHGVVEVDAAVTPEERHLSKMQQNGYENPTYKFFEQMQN

Row | SMILES | Ki [nM]
1 | CNc1ccc(C#Cc2cnc(OCCO)c(Br)c2)cc1 | 1.6
2 | CN(C)c1ccc(C#Cc2cnc(OCCO)c(Br)c2)cc1 | 6.7
3 | CNc1ccc(C#Cc2cnc(OCCO)c(I)c2)cc1 | 12.5
4 | OCCOc1ncc(C#Cc2ccc(O)cc2)cc1I | 6.2
5 | CN(C)c1ccc(C#Cc2cnc(OCCO)c(I)c2)cc1 | 9.2

Second part, the molecule after the results:

Row | Ki [nM] | SMILES
6 | 13.1 | CNc1ccc(C#Cc2cnc(OCCOCCOCCF)c(Br)c2)cc1
7 | 11.2 | CN(C)c1ccc(C#Cc2cnc(OCCOCCOCCF)c(Br)c2)cc1
8 | 16.8 | CN(C)c1ccc(C#Cc2cnc(OCCOCCOCCF)c(I)c2)cc1

Tested on: not listed separately
Assay: Lipophilicity, log P of the compound
Assay type: physicochemical
Settings: octanol/water

Row | logP | SMILES
9 | 2.8 | CN(C)c1ccc(C#Cc2cnc(OCCO)c([125I])c2)cc1
10 | 2.6 | CN(C)c1ccc(C#Cc2cnc(OCCOCCOCCF)c([125I])c2)cc1
